In ChEMBL document CHEMBL4038284, “Synthesis of novel quinoline-based 4,5-dihydro-1H-pyrazoles as potential anticancer, antifungal, antibacterial and antiprotozoal agents” (Eur J Med Chem, 2017):

Key:
Type in all cases: functional
RPMI-8226 = assay: Growth inhibition of human RPMI8226 cells incubated for 48 hrs by sulforhodamine B assay; conditions: RPMI-8226, 48 h; for CC50: read-out: LC50 (the source's name)
Outline: (§1)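 NCI 60-line screen. Cells in RPMI-1640 with 5% FBS and 2 mM L-glutamine, preincubated 24 h, then time-zero plates TCA-fixed. Compounds from DMSO stocks given at five final concentrations (100, 10, 1.0, 0.1, 0.01 µM) for 48 h at 37 °C, 5% CO2. Cells fixed with 10% TCA, SRB-stained, read at 515 nm. GI50 is the concentration giving 50% lower net protein increase versus control.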

MCF7 = assay: Growth inhibition of human MCF7 cells incubated for 48 hrs by sulforhodamine B assay; conditions: MCF7, 48 h; for CC50: read-out: LC50 (the source's name); outline: as §1
SK-MEL-28 = assay: Growth inhibition of human SK-MEL-28 cells incubated for 48 hrs by sulforhodamine B assay; conditions: SK-MEL-28, 48 h; for CC50: read-out: LC50 (the source's name)
Outline: (§2)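 NCI-60 panel cells grown in RPMI-1640 with 5% FBS and 2 mM L-glutamine, preincubated 24 h at 37 °C/5% CO2. Time-zero plates were TCA-fixed at compound addition. DMSO stocks were diluted in medium and tested at five final concentrations (100, 10, 1.0, 0.1, 0.01 µM) for 48 h. Cells were TCA-fixed, stained with SRB and read at 515 nm. GI50 = 50% lower net protein increase versus control.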

PC-3 = assay: Growth inhibition of human PC3 cells incubated for 48 hrs by sulforhodamine B assay; conditions: PC-3, 48 h; for CC50: read-out: LC50 (the source's name)
Outline: (§3)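 Five-dose NCI SRB assay at 100, 10, 1.0, 0.1 and 0.01 μM for 48 h at 37 °C, 5% CO2. Medium was RPMI-1640 with 5% FBS and 2 mM glutamine. Time-zero plates were TCA-fixed at compound addition, A515 read after SRB staining. GI50 was solved from [(Ti−Tz)/(C−Tz)]×100 = 50. Values beyond the tested range are given as > or <.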

UACC-62 = assay: Growth inhibition of human UACC62 cells incubated for 48 hrs by sulforhodamine B assay; conditions: UACC-62, 48 h; for CC50: read-out: LC50 (the source's name); outline: as §1
MDA-MB-435 = assay: Growth inhibition of human MDA-MB-435 cells incubated for 48 hrs by sulforhodamine B assay; conditions: MDA-MB-435, 48 h; outline: as §3
RXF 393 = assay: Growth inhibition of human RXF393 cells incubated for 48 hrs by sulforhodamine B assay; conditions: RXF 393, 48 h; for CC50: read-out: LC50 (the source's name); outline: as §3
MDA-MB-231 = assay: Growth inhibition of human MDA-MB-231 cells incubated for 48 hrs by sulforhodamine B assay; conditions: MDA-MB-231, 48 h; outline: as §3
NCI-H322M = assay: Growth inhibition of human NCI-H322M cells incubated for 48 hrs by sulforhodamine B assay; conditions: for CC50: read-out: LC50 (the source's name); outline: as §3
HCT-15 = assay: Growth inhibition of human HCT15 cells incubated for 48 hrs by sulforhodamine B assay; conditions: HCT-15, 48 h; outline: as §1
MDA-MB-468 = assay: Growth inhibition of human MDA-MB-468 cells incubated for 48 hrs by sulforhodamine B assay; conditions: MDA-MB-468, 48 h; outline: as §3
SF-539 = assay: Growth inhibition of human SF539 cells incubated for 48 hrs by sulforhodamine B assay; conditions: SF-539, 48 h; for CC50: read-out: LC50 (the source's name); outline: as §2
UACC-257 = assay: Growth inhibition of human UACC257 cells incubated for 48 hrs by sulforhodamine B assay; conditions: UACC-257, 48 h; for CC50: read-out: LC50 (the source's name); outline: as §2
IGROV-1 = assay: Growth inhibition of human IGROV1 cells incubated for 48 hrs by sulforhodamine B assay; conditions: IGROV-1, 48 h; for CC50: read-out: LC50 (the source's name); outline: as §1
UO-31 = assay: Growth inhibition of human UO31 cells incubated for 48 hrs by sulforhodamine B assay; conditions: UO-31, 48 h; for CC50: read-out: LC50 (the source's name); outline: as §2
HL-60(TB) = assay: Growth inhibition of human HL-60(TB) cells incubated for 48 hrs by sulforhodamine B assay; conditions: HL-60, 48 h; for CC50: read-out: LC50 (the source's name); outline: as §1
DU-145 = assay: Growth inhibition of human DU145 cells incubated for 48 hrs by sulforhodamine B assay; conditions: DU-145, 48 h
Outline: (§4)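 NCI five-dose SRB assay (100, 10, 1.0, 0.1, 0.01 µM) with 48 h exposure in RPMI-1640 with 5% FBS and 2 mM L-glutamine. Cells fixed with TCA and stained with SRB, read at 515 nm. GI50 is the concentration where [(Ti−Tz)/(C−Tz)]×100 = 50.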

NCI-H460 = assay: Growth inhibition of human NCI-H460 cells incubated for 48 hrs by sulforhodamine B assay; conditions: NCI-H460, 48 h; for CC50: read-out: LC50 (the source's name); outline: as §3
TK-10 = assay: Growth inhibition of human TK10 cells incubated for 48 hrs by sulforhodamine B assay; conditions: TK-10, 48 h; for CC50: read-out: LC50 (the source's name); outline: as §1
U-251 = assay: Growth inhibition of human U251 cells incubated for 48 hrs by sulforhodamine B assay; conditions: U-251, 48 h; for CC50: read-out: LC50 (the source's name); outline: as §2
LOX IMVI = assay: Growth inhibition of human LOXIMVI cells incubated for 48 hrs by sulforhodamine B assay; conditions: for CC50: read-out: LC50 (the source's name); outline: as §3
OVCAR-8 = assay: Growth inhibition of human OVCAR8 cells incubated for 48 hrs by sulforhodamine B assay; conditions: OVCAR-8, 48 h; outline: as §3
SNB-75 = assay: Growth inhibition of human SNB75 cells incubated for 48 hrs by sulforhodamine B assay; conditions: SNB-75, 48 h; for CC50: read-out: LC50 (the source's name); outline: as §1
OVCAR-5 = assay: Growth inhibition of human OVCAR5 cells incubated for 48 hrs by sulforhodamine B assay; conditions: OVCAR-5, 48 h; for CC50: read-out: LC50 (the source's name); outline: as §1
NCI-H23 = assay: Growth inhibition of human NCI-H23 cells incubated for 48 hrs by sulforhodamine B assay; conditions: NCI-H23, 48 h; for CC50: read-out: LC50 (the source's name); outline: as §3
NCI-H522 = assay: Growth inhibition of human NCI-H522 cells incubated for 48 hrs by sulforhodamine B assay; conditions: NCI-H522, 48 h; for CC50: read-out: LC50 (the source's name); outline: as §1
A549 = assay: Growth inhibition of human A549/ATCC cells incubated for 48 hrs by sulforhodamine B assay; conditions: A549, 48 h; outline: as §1
SF-268 = assay: Growth inhibition of human SF268 cells incubated for 48 hrs by sulforhodamine B assay; conditions: SF-268, 48 h; outline: as §3
EKVX = assay: Growth inhibition of human EKVX cells incubated for 48 hrs by sulforhodamine B assay; outline: as §4
NCI/ADR-RES = assay: Growth inhibition of human NCI/ADR-RES cells incubated for 48 hrs by sulforhodamine B assay; conditions: for CC50: read-out: LC50 (the source's name); outline: as §1
[1] = read-out: LC50 (the source's name)

COc1cc(C(=O)/C=C/c2cccc(Nc3ccnc4cc(Cl)ccc34)c2)cc(OC)c1OC
GI50 (RPMI-8226): 310 nM | CC50 (RPMI-8226): > 100000 nM | GI50 (MCF7): 610 nM | CC50 (MCF7): 5240 nM | GI50 (SK-MEL-28): 1510 nM | CC50 (SK-MEL-28): 5980 nM | GI50 (PC-3): 1480 nM | CC50 (PC-3): > 100000 nM | GI50 (UACC-62): 1030 nM | CC50 (UACC-62): 5400 nM | GI50 (MDA-MB-435): 470 nM | GI50 (RXF 393): 1080 nM | CC50 (RXF 393): 5670 nM | GI50 (MDA-MB-231): 1810 nM | GI50 (NCI-H322M): 1520 nM | CC50 (NCI-H322M): 7080 nM | GI50 (HCT-15): 520 nM | GI50 (MDA-MB-468): 1130 nM | GI50 (SF-539): 1360 nM | CC50 (SF-539): 5270 nM | GI50 (UACC-257): 1430 nM | CC50 (UACC-257): 6530 nM | GI50 (IGROV-1): 1320 nM | CC50 (IGROV-1): > 100000 nM | GI50 (UO-31): 570 nM | CC50 (UO-31): 4420 nM | GI50 (HL-60(TB)): 1820 nM | CC50 (HL-60(TB)): > 100000 nM | GI50 (DU-145): 1460 nM | GI50 (NCI-H460): 1910 nM | CC50 (NCI-H460): > 100000 nM | GI50 (TK-10): 1450 nM | CC50 (TK-10): 6110 nM | GI50 (U-251): 910 nM | CC50 (U-251): 5190 nM | GI50 (LOX IMVI): 370 nM | CC50 (LOX IMVI): 3950 nM | GI50 (OVCAR-8): 520 nM | LC50 (concentration causing 50% net cell kill) (OVCAR-8): 7070 nM | GI50 (SNB-75): 1310 nM | CC50 (SNB-75): > 100000 nM | GI50 (OVCAR-5): 1700 nM | CC50 (OVCAR-5): 6370 nM | GI50 (NCI-H23): 1670 nM | CC50 (NCI-H23): 8100 nM | GI50 (NCI-H522): 590 nM | CC50 (NCI-H522): 6230 nM | GI50 (A549): 1480 nM | LC50 (concentration giving 50% net cell kill) (A549): 11500 nM | GI50 (SF-268): 1240 nM | GI50 (EKVX): 1620 nM | GI50 (NCI/ADR-RES): 410 nM | CC50 (NCI/ADR-RES): > 100000 nM

O=CN1N=C(c2ccc(Cl)cc2)CC1c1cccc(Nc2ccnc3cc(Cl)ccc23)c1 (stereo not drawn)
GI50 (RPMI-8226): 610 nM | CC50 (RPMI-8226): > 100000 nM | GI50 (MCF7): 870 nM | CC50 (MCF7): > 100000 nM | GI50 (SK-MEL-28): 3150 nM | CC50 (SK-MEL-28): > 100000 nM | GI50 (PC-3): 1690 nM | CC50 (PC-3): > 100000 nM | GI50 (UACC-62): 1140 nM | CC50 (UACC-62): 87800 nM | GI50 (MDA-MB-435): 380 nM | CC50 (MDA-MB-435; [1]): > 100000 nM | GI50 (RXF 393): 1400 nM | CC50 (RXF 393): > 100000 nM | GI50 (MDA-MB-231): 2740 nM | CC50 (MDA-MB-231; [1]): > 100000 nM | GI50 (NCI-H322M): 5520 nM | CC50 (NCI-H322M): > 100000 nM | GI50 (HCT-15): 1360 nM | CC50 (HCT-15; [1]): > 100000 nM | GI50 (MDA-MB-468): 280 nM | CC50 (MDA-MB-468; [1]): > 100000 nM | GI50 (SF-539): 1690 nM | CC50 (SF-539): 35100 nM | GI50 (UACC-257): 1470 nM | CC50 (UACC-257): > 100000 nM | GI50 (IGROV-1): 1440 nM | CC50 (IGROV-1): > 100000 nM | GI50 (UO-31): 1700 nM | CC50 (UO-31): > 100000 nM | GI50 (HL-60(TB)): 1270 nM | CC50 (HL-60(TB)): > 100000 nM | GI50 (DU-145): 2800 nM | CC50 (DU-145; [1]): > 100000 nM | GI50 (NCI-H460): 1860 nM | CC50 (NCI-H460): > 100000 nM | GI50 (TK-10): 2340 nM | CC50 (TK-10): > 100000 nM | GI50 (U-251): 2470 nM | CC50 (U-251): 53900 nM | GI50 (LOX IMVI): 1290 nM | CC50 (LOX IMVI): 9050 nM | GI50 (OVCAR-8): 1920 nM | LC50 (concentration causing 50% net cell kill) (OVCAR-8): > 100000 nM | GI50 (SNB-75): 1700 nM | CC50 (SNB-75): > 100000 nM | GI50 (OVCAR-5): 9420 nM | CC50 (OVCAR-5): > 100000 nM | GI50 (NCI-H23): 1070 nM | CC50 (NCI-H23): > 100000 nM | GI50 (NCI-H522): 1120 nM | CC50 (NCI-H522): 66700 nM | GI50 (A549): 2030 nM | LC50 (concentration giving 50% net cell kill) (A549): > 100000 nM | GI50 (SF-268): 2730 nM | CC50 (SF-268; [1]): > 100000 nM | GI50 (EKVX): 1590 nM | LC50 (EKVX): > 100000 nM | GI50 (NCI/ADR-RES): 780 nM | CC50 (NCI/ADR-RES): > 100000 nM
